Shown are actives, neighbours in structure and some others; about 2.1% of the full set was active somewhere.
B2AR ag: human beta-2 adrenergic receptor agonism by FAP; AID 504454; Am2.2-beta2AR cells, FAP receptor internalization, flow cytometry; actives 0.43% (n = 340,000); response, % (test concentration not listed); P07550;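 active = response above a set limit, near 3 SD of response in nonfluorescent compounds, cut at about 42% in these data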
PfG6PD inh: PfG6PD (Plasmodium falciparum) enzyme inhibition. PfGluPho enzyme, NADPH resazurin-diaphorase fluorescence. inhibition, % at 20 µM. actives 0.78% (n = 350,000);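 active = inhibition reaching at least a set limit at 20 µM in the primary screen, cut at about 59% in these data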;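 note: 0% = DMSO wells with substrate and 100% = DMSO wells lacking glucose-6-phosphate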
HKDC1 inh: inhibitors of human hexokinase HKDC1 | Q2TB90 | recombinant HKDC1, G6PDH/diaphorase resazurin coupled fluorescence | inhibition, % at 20 µM | actives 0.16% (n = 340,000);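 active = inhibition above about 35% when tested at 20 µM, limit read from the data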;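 note: plate controls were DMSO wells with enzyme for no effect and DMSO wells lacking enzyme for full effect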
Target sequence (Q2TB90 whole entry, looked up): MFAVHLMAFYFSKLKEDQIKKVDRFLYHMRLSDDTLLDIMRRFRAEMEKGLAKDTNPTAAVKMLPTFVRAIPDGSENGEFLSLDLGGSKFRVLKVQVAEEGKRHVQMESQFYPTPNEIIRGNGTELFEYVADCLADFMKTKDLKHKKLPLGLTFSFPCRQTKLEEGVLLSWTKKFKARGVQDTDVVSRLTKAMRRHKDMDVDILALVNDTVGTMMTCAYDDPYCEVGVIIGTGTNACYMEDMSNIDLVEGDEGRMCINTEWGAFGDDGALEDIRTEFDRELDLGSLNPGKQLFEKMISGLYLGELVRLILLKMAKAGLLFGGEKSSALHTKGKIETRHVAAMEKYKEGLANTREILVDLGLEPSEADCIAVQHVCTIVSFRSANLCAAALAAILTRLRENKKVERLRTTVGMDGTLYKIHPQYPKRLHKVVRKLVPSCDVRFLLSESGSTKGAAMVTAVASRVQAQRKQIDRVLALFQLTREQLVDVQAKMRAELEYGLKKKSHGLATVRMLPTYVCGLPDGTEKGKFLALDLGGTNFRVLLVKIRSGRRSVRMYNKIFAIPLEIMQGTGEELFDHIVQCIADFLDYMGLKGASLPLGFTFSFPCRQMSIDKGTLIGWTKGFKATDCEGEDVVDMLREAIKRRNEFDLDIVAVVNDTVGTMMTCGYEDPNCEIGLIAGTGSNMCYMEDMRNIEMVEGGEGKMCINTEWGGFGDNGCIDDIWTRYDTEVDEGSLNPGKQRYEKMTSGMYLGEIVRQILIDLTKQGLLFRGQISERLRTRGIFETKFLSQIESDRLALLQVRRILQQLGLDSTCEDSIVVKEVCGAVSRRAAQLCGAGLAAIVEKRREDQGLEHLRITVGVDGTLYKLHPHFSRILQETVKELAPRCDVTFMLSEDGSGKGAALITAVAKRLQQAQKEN
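Test system: recombinant HKDC1 (HK5) hexokinase enzyme, produced in-house / Doses: 20 µM test compound, 1% DMSO / Timing: 90 min, room temperature / Detection: G6PDH/diaphorase-coupled fluorescence, 1 mM NADP, 100 µM resazurin, 525/613 nm / Control set: DMSO wells with and without enzyme mix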
Cardio protect: protects H9c2 cardiomyocytes from peroxide injury; actives 0.63% (n = 360,000); protection from H2O2 cell death, % at 20 µM; AID 588492; H2O2 injury protection, ATPLite, 2 h;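 active = compounds giving at least 50% protection of heart cells from peroxide-induced death in the single-dose screen, raw or plate-pattern-corrected value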;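 note: 0% = DMSO wells with peroxide and 100% = DMSO wells without peroxide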
aDG glyco up: increases alpha dystroglycan glycosylation; Pro5-aDG cells, alpha-DG glycosylation AlphaScreen (IIH6); 0% Pro5, 100% B10-LARGE cell signal; activation, % at 10 µM; actives 0.22% (n = 360,000);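 active = activation of at least 8% versus controls, or a plate z-score of at least 8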;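 note: Pro5 are CHO cells carrying HIG-tagged alpha-DG that lacks glycosylation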
UCH37 inh: human UCH37 deubiquitinating enzyme inhibition; purified proteasome/UCH37, Ub-AMC cleavage fluorescence; AID 588478; inhibition, % (test concentration not listed); actives 0.33% (n = 330,000); Q9Y5K5;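 active = mean inhibition over replicate wells above about 20%, limit read from the data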;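 note: 0% = compound-free wells with enzyme and 100% = wells lacking proteasome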
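Material: human UCH37 enzyme supplied as purified proteasome complex / Amount: 0.15 nM proteasome as dispensed / Buffer or medium: pH 7.4 Tris-HCl (50 mM) with ovalbumin, ATP-MgCl2, DTT / Times: preincubation 30 min, reaction 25 min, room temperature / Technique: AMC fluorescence from Ub-AMC cleavage, excitation 355 nm, emission 460 nm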
The depositor's hits bear a star; i = inactive; . = no result shown.

SMILES	B2AR ag	PfG6PD inh	HKDC1 inh	Cardio protect	aDG glyco up	UCH37 inh
COc1cc(/C=C2/CCC/C(=C\c3cc(O)c(OC)c(Cl)c3)C2=O)cc(Cl)c1O	-5.2	13.3	21.8	6.5	-0.3	5.0
COc1cccc(-c2sc3ccccc3c2-c2ccc(OCCN(C)C)cc2)c1	64.8*	12.8	0.1	-2.4	1.2	.
Cc1ccc(N2C(=O)C3C(C2=O)N2CCCN2C3c2ccccc2)cc1C (stereo not given)	-8.9	26.6	-8.3	7.7	-0.3	1.1
Cc1c(C=NNC(=O)C2COc3ccc(C(C)(C)C)cc3O2)c2ccccc2n1C (stereo not given)	.	.	.	.	.	5.4
N#C/C(=C\c1ccc(O)c(O)c1)C(=O)NCCc1ccccc1	-2.8	-28.0	-5.8	77.2*	-0.2	5.8
COc1ccc(C=NNc2ncc(-c3ccccc3)cn2)c(OC)c1	.	.	.	.	.	0.8
Oc1ccccc1O	1.9	8.1	-1.8	66.4*	0.2	3.1
COc1ccc(-c2cc(-c3nnc(COC(=O)c4ccncc4)o3)c3ccccc3n2)cc1OC	-0.2	13.3	8.1	78.9*	0.2	-65.7
CCOC(=O)C1=C(O)c2ccccc2C(=O)/C1=C\c1ccc(CC)cc1	-212.6	93.8*	59.3*	-19.2	1.4	-18.2
O=S(=O)(Nc1cccnc1)c1cccc(C(F)(F)F)c1	5.8	-13.2	-9.4	-1.2	-0.4	1.9
N#Cc1cnn(Cc2ccccc2)c1N=CN1CCOCC1	.	.	.	.	.	-1.7
CCc1cc2cccc(C)c2nc1SCC(=O)N1CCN(C(=O)c2ccco2)CC1	-4.2	-9.7	-4.9	58.8*	0.2	4.1
C=CCNc1nc(-c2ccccn2)nnc1-c1ccccc1	-15.8	0.3	0.5	73.0*	2.1	4.3
Cc1ccc[n+](/C(=C\C(=C=[N-])C#N)C(=O)c2ccc(Cl)cc2)c1	-2.2	1.8	-1.1	-1.2	-0.3	21.5*
CCN(CC)c1ccc(C(=O)c2ccccc2C(=O)O)c(O)c1	4.3	-29.9	-9.0	7.5	0.1	20.3*
CCN(CC)CCn1c(NC(=O)c2ccc(Cl)cc2)nc2ccccc21	-10.6	10.7	-22.2	62.5*	0.6	-75.2
COc1cc(NC(=O)c2cc(-c3ccccc3)nc3c2cnn3C(C)C)cc(OC)c1OC	14.3	13.6	10.8	5.9	1.5	2.8
Cc1ccc(NC(=O)c2cc(=O)c3ccccc3o2)cc1S(=O)(=O)N1CCOCC1	2.4	8.0	-0.4	60.5*	-0.2	0.8
Cc1ccc(-n2c(SCC(=O)NN=Cc3ccc(C)s3)nnc2-c2ccccc2)cc1	.	.	.	.	.	1.9
Cc1cc(C(=O)NN=Cc2cccc(Cl)c2Cl)no1	.	.	.	.	.	1.7
O=C(NN=Cc1coc2ccc(Cl)cc2c1=O)c1cc(O)cc(O)c1	.	.	.	.	.	-39.2
O=C(NN=Cc1ccccn1)c1ccc(NC(=O)c2cccc([N+](=O)[O-])c2)cc1	.	.	.	.	.	5.5
CC(C)(C)NC(=O)c1cc(NC(=O)c2cccs2)cc(NC(=O)c2cccs2)c1	-15.6	-16.3	-4.8	62.9*	-0.3	1.1
Cc1c(C(=O)NCc2cccnc2)oc2c1C(=O)CC(C)(C)C2	-7.1	-13.6	-6.7	6.3	0.1	1.7
OC1(c2cccc(C(F)(F)F)c2)CCN(c2ncnc3c2[nH]c2ccc(F)cc23)CC1	0.5	13.9	10.7	-42.4	3.7*	-9.2
SMILES	B2AR ag	PfG6PD inh	HKDC1 inh	Cardio protect	aDG glyco up	UCH37 inh
Cc1ccc(C)c(S(=O)(=O)N2CCN(C(=O)CCc3nc4ccccc4c(=O)[nH]3)CC2)c1	15.1	-12.6	8.0	57.4*	0.0	6.3
Cc1cc(C)cc(NC(=O)c2ccc([N+](=O)[O-])o2)c1	3.9	19.7	-4.7	-21.2	1.5	5.4
CCCn1nc(C(=O)OCC(=O)Nc2ccc(C(N)=O)cc2)c2ccccc2c1=O	4.1	-6.3	-5.9	3.4	-0.3	-0.3
COCCN1Cc2cccc(C(=O)Nc3cccc(-c4nc5ccccc5[nH]4)c3)c2C1=O	14.7	-10.0	-3.6	54.1*	1.9	-18.6
CCCCC(=O)O[C@H]1CC[C@H]2[C@@H]3CCc4cc(O)ccc4[C@H]3CC[C@]12C	42.6*	14.0	4.6	-4.0	-0.2	3.1
Cc1ccnc(NC(c2ccsc2)c2ccc3ccc(C)nc3c2O)c1 (stereo not given)	-2.7	1.0	-12.5	54.4*	-0.1	3.4
COc1ccc(Cc2nc3ccccc3n2CC(=O)NN=Cc2ccc(O)cc2)cc1OC	.	.	.	.	.	5.9

Screens as filed in PubChem BioAssay.
